CHOP inhibitor – blocks CHOP induction under ER stress. actives 3.8% (n = 220,000). CHO-K1 CHOP-promoter luciferase, tunicamycin-induced, 15-18 h. inhibition, % at 10 µM. AID 2732;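 active means compounds that reduced the stress-induced luciferase reporter signal by more than about 70% of percent inhibition, limit read from the data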;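 further: 0% = tunicamycin plus vehicle and 100% = wells without tunicamycin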
XBP1 UPR activ – activators of adaptive arm of unfolded protein response (XBP1); actives 0.33% (n = 330,000); activation, % at 20 µM; CHO-XBP1 luciferase reporter, IRE1-XBP1 UPR activation, luminescence; percent of tunicamycin response, DMSO as zero;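 active means versus positive control, 20 µM dose yields 30% or more activation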;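 further: 100% = tunicamycin at 10 µg/mL and 0% = DMSO only wells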
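Material: CHO-XBP1 cells stably carrying IRE1-XBP1-driven luciferase reporter | Medium: F12 with 10% serum | Compound dosing: 20 µM single concentration, DMSO 1% | Incubation: Overnight seeding at 37 °C, 6 h compound treatment at 37 °C | Detection: Steady-Glo luminescence read | Read-out basis: % activation of reporter signal versus tunicamycin and DMSO controls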
CHOP UPR activ – activators of apoptotic arm of unfolded protein response (CHOP) | CHO-CHOP luciferase reporter, UPR activation, luminescence; percent of tunicamycin response over DMSO baseline | activation, % at 10 µM | actives 0.34% (n = 330,000) | AID 449763;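 active means at 10 µM dose, activation of 40% or more, normalized to positive control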;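 further: 100% = tunicamycin at 10 µg/mL and 0% = DMSO alone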
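Assay system: CHO cells with stable CHOP pathway luciferase reporter; Buffer or medium: F12 plus 10% serum; Times: 16-18 h cell attachment, then 6 h compound exposure, 37 °C; Signal: luciferase luminescence; Read-out basis: percent activation relative to tunicamycin control; Control set: tunicamycin high control, DMSO low control.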
NOD2-RIPK2 inh – blocks binding of human NOD2 to RIPK2; inhibition, % at 4.98 µM; O43353; actives 0.38% (n = 360,000); CHO BLA complementation NOD2-RIPK2, CCF4 ratio; AID 624267; in the data active means inhibition above about 21%;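 further: 0% = vehicle only and 100% = reference blocker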
Target sequence (O43353 whole entry, looked up): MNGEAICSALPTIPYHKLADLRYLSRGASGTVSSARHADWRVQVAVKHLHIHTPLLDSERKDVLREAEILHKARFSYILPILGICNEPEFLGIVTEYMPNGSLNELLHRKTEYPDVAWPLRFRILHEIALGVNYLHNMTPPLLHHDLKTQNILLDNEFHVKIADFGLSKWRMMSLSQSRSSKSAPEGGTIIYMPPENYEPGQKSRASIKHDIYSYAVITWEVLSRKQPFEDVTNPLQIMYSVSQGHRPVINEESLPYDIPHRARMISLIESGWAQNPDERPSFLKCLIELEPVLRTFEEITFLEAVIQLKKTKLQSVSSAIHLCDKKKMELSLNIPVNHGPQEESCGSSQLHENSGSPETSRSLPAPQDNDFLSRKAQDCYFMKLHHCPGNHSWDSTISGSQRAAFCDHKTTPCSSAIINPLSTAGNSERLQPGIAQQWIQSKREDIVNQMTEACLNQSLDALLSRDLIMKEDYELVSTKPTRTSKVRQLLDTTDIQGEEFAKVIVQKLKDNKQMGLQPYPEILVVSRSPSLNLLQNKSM
TLR9-MyD88 inh – inhibitors of human TLR9-MyD88 binding. actives 0.21% (n = 340,000). inhibition, % at 4.98 µM. CHO BLA complementation TLR9-MyD88, CCF4 FRET ratio. Q9NR96+Q99836;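 active means inhibition above the mean over all tested compounds plus 3 SD, cut at about 21% in these data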;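 further: 0% = DMSO only wells and 100% = clavulanate BLA inhibitor control wells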
TLR4-MyD88 BLA – inhibitors of human TLR4-MyD88 binding; O00206+Q99836; actives 0.18% (n = 200,000); HeLa CL3-4 TLR4/MyD88 BLA complementation, FRET ratio; inhibition, % at 8.4 µM; in the data active means inhibition above about 25%;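 further: 0% = vehicle and 100% = reference inhibitor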
* = called active by the depositor; . = no result shown. This excerpt belongs to a sample that is enriched for hits.

SMILES | CHOP inhibitor | XBP1 UPR activ | CHOP UPR activ | NOD2-RIPK2 inh | TLR9-MyD88 inh | TLR4-MyD88 BLA
Cc1ccc(S(=O)(=O)Oc2cccc([N+](=O)[O-])c2)cc1 | . | . | . | 2 | -10 | .
COc1ccc(NC(=O)N2CCCC(c3nc(-c4ccc(OC)cc4)no3)C2)cc1 (stereo not given) | -12 | -2 | 2 | 0 | -6 | 10
Cc1ccc(S(=O)(=O)Oc2ccc3c(c2)O/C(=C\c2cccnc2)C3=O)cc1 | 78* | -2 | 0 | 5 | 5 | -3
CCc1ccc(/C=C2\SC(=S)N(CCC(=O)NC3=NCCS3)C2=O)cc1 | 88* | 1 | -6 | . | . | 7
CCOc1cc2c3c(c1)C(C)CC(C)(C)N3C(=O)C2=O (stereo not given) | -1 | 15 | 1 | -7 | 5 | 2
C=CCSC1=NC(=O)/C(=C/c2cccs2)S1 | 81* | . | . | -6 | -2 | 11
Fc1ccc(Nc2cncc(-c3ccsc3)c2)cc1Cl | . | . | . | -2 | . | .
Cc1cccc(Oc2cnn(C(C)(C)C)c(=O)c2Cl)c1 | 71* | -3 | 3 | -5 | -13 | 1
COc1cc(/C=N/NC(=O)c2ccc(COc3ccccc3Cl)o2)cc(Br)c1O | 29 | 2 | 0 | -9 | 1 | -12
CCOC(=O)/C=C1/SCC(=O)N1CC(=O)Nc1ccccc1OC(F)F | . | . | . | -4 | 3 | .
Cc1ccc(N=Nc2c(N)n[nH]c2N)cc1 | . | 0 | 5 | -7 | 5 | .
CCn1ncc(Br)c1C(=O)Nc1nccs1 | 77* | -4 | -2 | -6 | 6 | -10
CCCCN1C(=O)C(CC(=O)NC2CCCCC2)CC(C(=O)N2CCCCCC2)=C1C (stereo not given) | . | . | . | 0 | . | .
O=C(c1cc(-c2ccco2)nn1-c1cccc(Cl)c1)N1CCCCC1 | 71* | -2 | 0 | 4 | -3 | 1
S=C(NCCCc1ccccc1)Nc1ccc(Cl)cc1 | 77* | 2 | 1 | 3 | 4 | -9
O=C(Nc1nc2ccccc2s1)C1CCN(S(=O)(=O)c2cc([N+](=O)[O-])ccc2Cl)CC1 | 83* | 5 | 6 | 3 | 2 | .
O=C(OCC(=O)N1CCN(c2ccccc2)CC1)c1cc(Br)ccc1Cl | . | -1 | 0 | -20 | -1 | .
CC(C)c1cccc(C(C)C)c1NC(=O)c1ccc(OCC(=O)NCc2ccccc2)cc1 | 94* | 2 | 0 | . | . | -4
COc1cccc(OCC(O)CN2CCN(c3ccc(F)cc3)CC2)c1 (stereo not given) | . | -1 | -1 | -6 | -13 | .
O=C(Nc1nnc(-c2ccc(Cl)cc2)o1)Nc1ccccc1Cl | 45 | 0 | 3 | -4 | -2 | 0
O=C(O)c1ccc(CNCc2ccccc2F)cc1 | 9 | 1 | 2 | 0 | -2 | 7
O=C1c2ccccc2C(=O)N1CCc1csc(-c2cccc(F)c2)n1 | 82* | 0 | 1 | -10 | 6 | -2
COc1ccccc1-c1c(C)nn2c(N3CCN(Cc4ccccc4)CC3)cc(C)nc12 | 92* | -2 | 0 | 5 | 13 | 12
CS(=O)(=O)N(CC(=O)NCc1ccncc1)c1ccc(F)c(Cl)c1 | 0 | -2 | 2 | 0 | -2 | 5
CNC(=O)c1cn2c3c(ccc(Cl)c3c1=O)OC(C)C2 (stereo not given) | . | . | . | -3 | -7 | .
SMILES | CHOP inhibitor | XBP1 UPR activ | CHOP UPR activ | NOD2-RIPK2 inh | TLR9-MyD88 inh | TLR4-MyD88 BLA
O=C(Cc1ccc(Cl)cc1Cl)Nc1cccc(S(=O)(=O)Nc2ccccc2F)c1 | 87* | -4 | 0 | 0 | 3 | 3
Oc1c(C(c2cccs2)N2CCN(c3ccccc3)CC2)ccc2cccnc12 (stereo not given) | 99* | 4 | 87* | . | . | 4
CC(Nc1cccc2ccccc12)C(=O)N/N=C/c1ccc([N+](=O)[O-])cc1 (stereo not given) | 82* | -2 | 1 | 9 | 7 | 4
CCCC(=O)NC(c1ccc(OC)cc1)c1ccc2cccnc2c1O (stereo not given) | 82* | 4 | 3 | -9 | -1 | 3
COc1ccc(C(Cl)=C(C=O)c2ccc(OC)c(OC)c2)cc1OC | . | . | . | -3 | . | .
O=c1cc(N2CCCCC2)c(-c2ccccc2)nn1Cc1ccc(Cl)cc1Cl | 5 | -4 | -2 | -10 | 2 | -2
COc1nc(C)nc2c1sc(=S)n2C | 71* | 0 | -1 | 4 | 0 | 18
CCCCCCCCN1C(=O)[C@H](CC(=O)NCCCN2CCCC2=O)C[C@@]2(C(=O)OC)CCCCC=C12 | . | . | . | 6 | . | .
COC(=O)[C@@]12C[C@@H](CC(=O)NCc3cccc(C(F)(F)F)c3)C(=O)N(Cc3cccc4ccccc34)C1=CCC(C)(C)C2 | . | . | . | -5 | . | .
O=C(Nc1ccc(F)c(F)c1)c1cnc(-c2ccccc2)nc1-c1ccccc1 | 94* | 7 | 0 | -12 | 16 | 6
CCCc1cc(C(=O)Cc2ccc(C(=O)OCC)o2)c(O)cc1O | 61 | 1 | -2 | -8 | -2 | 4
O=C(O)c1ccccc1C(=O)Nc1cccc([N+](=O)[O-])c1 | 1 | 1 | 1 | 7 | 3 | .
COc1cccc(/C(O)=C/c2nc3ccc(C(=O)NCCc4ccc(Cl)cc4)cc3[nH]c2=O)c1 | 83* | . | . | -6 | -10 | 10
COCCNS(=O)(=O)c1ccc(OCC(=O)OC)c(Cl)c1 | 92* | 2 | 15 | -5 | -17 | 0
COc1cc(CCC(N)c2cccc(O)c2)cc(OC)c1OC (stereo not given) | . | . | . | -2 | 3 | .
O=C(Nc1cccs1)Nc1nnc([C@@H]2C[C@H](O)[C@@H](CO)O2)s1 | . | . | . | 6 | . | .
S=C1NCCN1CC1CCN(CCCC2CCCC2)CC1 | . | . | . | -4 | 1 | .
O=C(COC(=O)C12CC3CC(CC(O)(C3)C1)C2)Nc1ccc(OC(F)F)cc1 | . | 0 | 2 | -1 | 9 | .
CC(C)CC(=O)Nc1ccc(F)c(Cl)c1 | 90* | 0 | 1 | 0 | 10 | 4
CCc1ccc(OCc2n[nH]c(=S)n2Cc2ccccc2)cc1 | 4 | -1 | 0 | -7 | -1 | -6
CCOc1ccc2nc(NCCNC(=O)Nc3ccccc3)c(C#N)cc2c1 | 83* | . | . | 8 | 11 | 9
C#CCOCCOCCOCCNc1nc(N2CCN(C(=O)CCCCCCCCCCNC(=O)[C@H]([C@@H](C)CC)n3cc(CCCCCN)nn3)CC2)nc(N2CCN(C(=O)CCCCCCCCCCNC(=O)[C@@H]([C@H](C)CC)n3cc(CCCCCN)nn3)CC2)n1 | . | 32* | 9 | . | . | .
Cc1c(N=Nc2c(-c3ccc([N+](=O)[O-])cc3)[nH]n(C(N)=S)c2=O)cccc1[N+](=O)[O-] | 106* | . | . | -5 | 10 | -19

From PubChem BioAssay
